Reference: ChEMBL document CHEMBL3745714, “Fragment-based drug discovery of potent and selective MKK3/6 inhibitors” (Bioorg Med Chem Lett, 2016)

Columns and labels:
[1] = biological target: T1, Dual specificity mitogen-activated protein kinase kinase 3 (Homo sapiens, UniProt P46734); experiment: Inhibition of MKK3 (unknown origin) using [gamma-33P]-ATP after 20 mins by radiometric assay
T1 sequence (P46734 whole entry): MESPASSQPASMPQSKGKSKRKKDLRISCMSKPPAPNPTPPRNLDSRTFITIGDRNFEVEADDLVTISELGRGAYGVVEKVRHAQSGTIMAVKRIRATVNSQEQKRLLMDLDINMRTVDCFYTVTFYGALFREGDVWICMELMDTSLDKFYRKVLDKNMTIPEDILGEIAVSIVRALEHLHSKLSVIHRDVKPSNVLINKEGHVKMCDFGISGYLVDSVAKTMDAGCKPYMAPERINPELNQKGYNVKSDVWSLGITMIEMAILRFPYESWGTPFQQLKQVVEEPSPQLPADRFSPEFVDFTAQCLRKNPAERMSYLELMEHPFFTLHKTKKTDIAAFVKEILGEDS

Homo sapiens [2] = organism: Homo sapiens; experiment: Selectivity ratio of IC50 for MKK3 (unknown origin) to IC50 for ERK2 (unknown origin)
Homo sapiens [3] = organism: Homo sapiens; experiment: Selectivity ratio of IC50 for MKK3 (unknown origin) to IC50 for p38gamma (unknown origin)
Homo sapiens [4] = organism: Homo sapiens; experiment: Selectivity ratio of IC50 for MKK3 (unknown origin) to IC50 for p38alpha (unknown origin)
Homo sapiens [5] = organism: Homo sapiens; experiment: Selectivity ratio of IC50 for MKK3 (unknown origin) to IC50 for ERK1 (unknown origin)
Homo sapiens [6] = organism: Homo sapiens; experiment: Selectivity ratio of IC50 for MKK3 (unknown origin) to IC50 for JNK2 (unknown origin)
Homo sapiens [7] = organism: Homo sapiens; experiment: Selectivity ratio of IC50 for MKK3 (unknown origin) to IC50 for MKK6 (unknown origin)
Homo sapiens [8] = organism: Homo sapiens; experiment: Selectivity ratio of IC50 for MKK3 (unknown origin) to IC50 for MEK2 (unknown origin)
Homo sapiens [9] = organism: Homo sapiens; experiment: Selectivity ratio of IC50 for MKK3 (unknown origin) to IC50 for TAK1 (unknown origin)
Homo sapiens [10] = organism: Homo sapiens; experiment: Selectivity ratio of IC50 for MKK3 (unknown origin) to IC50 for JNK1 (unknown origin)
Homo sapiens [11] = organism: Homo sapiens; experiment: Selectivity ratio of IC50 for MKK3 (unknown origin) to IC50 for MEK1 (unknown origin)
Homo sapiens [12] = organism: Homo sapiens; experiment: Selectivity ratio of IC50 for MKK3 (unknown origin) to IC50 for MLK3 (unknown origin)
[13] = biological target: Mitogen-activated protein kinase 14 (Homo sapiens, UniProt Q16539); experiment: Inhibition of p38alpha phosphorylation in human TNFalpha-stimulated U937 cells treated 1 hr before by ELISA; assay type: cell-based, U-937
Method in brief: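 U937 human leukemic monocytes were pre-treated with compound across a dose range for one hour, then stimulated with TNFα. Phospho-p38α was quantified by ELISA, and IC50 was taken from the dose-response.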

Homo sapiens [14] = organism: Homo sapiens; experiment: Selectivity ratio of IC50 for MKK3 (unknown origin) to IC50 for ASK1 (unknown origin)
[15] = biological target: T2, Dual specificity mitogen-activated protein kinase kinase 6 (Homo sapiens, UniProt P52564); experiment: Inhibition of MKK6 (unknown origin) using [gamma-33P]-ATP after 20 mins by radiometric assay
T2 sequence (P52564 whole entry): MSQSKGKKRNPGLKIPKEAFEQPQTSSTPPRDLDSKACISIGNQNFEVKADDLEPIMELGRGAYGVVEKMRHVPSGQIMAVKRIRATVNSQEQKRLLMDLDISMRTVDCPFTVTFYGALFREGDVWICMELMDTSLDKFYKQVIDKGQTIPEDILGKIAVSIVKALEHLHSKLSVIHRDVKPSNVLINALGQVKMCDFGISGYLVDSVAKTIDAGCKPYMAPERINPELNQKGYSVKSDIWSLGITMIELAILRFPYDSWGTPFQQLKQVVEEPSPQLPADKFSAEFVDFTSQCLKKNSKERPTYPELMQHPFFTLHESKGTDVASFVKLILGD

[16] = biological target: T1, Dual specificity mitogen-activated protein kinase kinase 3; experiment: Binding affinity to MKK3 (unknown origin) by surface plasmon resonance assay

Sequence of Mitogen-activated protein kinase 14 (Q16539 whole entry): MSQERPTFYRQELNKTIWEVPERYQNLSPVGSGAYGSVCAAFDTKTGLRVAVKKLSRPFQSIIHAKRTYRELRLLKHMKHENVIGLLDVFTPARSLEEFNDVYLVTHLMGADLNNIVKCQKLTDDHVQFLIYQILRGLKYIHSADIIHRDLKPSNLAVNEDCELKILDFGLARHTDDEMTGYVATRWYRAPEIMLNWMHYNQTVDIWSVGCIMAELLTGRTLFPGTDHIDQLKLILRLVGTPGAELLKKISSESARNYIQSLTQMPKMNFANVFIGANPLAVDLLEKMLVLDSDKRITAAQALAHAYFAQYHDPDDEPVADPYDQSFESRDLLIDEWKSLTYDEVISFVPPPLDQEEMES

SMILES	IC50 [1] [µM]	Ratio IC50 (Homo sapiens [2])	Ratio IC50 (Homo sapiens [3])	Ratio IC50 (Homo sapiens [4])	Ratio IC50 (Homo sapiens [5])	Ratio IC50 (Homo sapiens [6])	Ratio IC50 (Homo sapiens [7])	Ratio IC50 (Homo sapiens [8])	Ratio IC50 (Homo sapiens [9])	Ratio IC50 (Homo sapiens [10])	Ratio IC50 (Homo sapiens [11])	Ratio IC50 (Homo sapiens [12])	IC50 [13] [µM]	Ratio IC50 (Homo sapiens [14])	IC50 [15] [µM]	Kd [16] [µM]
NC(=O)c1nc(-c2ccncc2)c2ccccn12	0.15	–	–	–	–	–	–	–	–	–	–	–	–	–	–	–
NC(=O)c1nc(-c2ccns2)c2ccccn12	0.004	> 100	> 100	> 100	> 100	> 100	12	> 100	23	> 100	86	> 100	0.73	> 100	–	–
NC(=O)c1nnc2ccccc2c1N	37	–	–	–	–	–	–	–	–	–	–	–	–	–	16	2

Continued, in another order:

IC50 [1] [µM]	Ratio IC50 (Homo sapiens [2])	Ratio IC50 (Homo sapiens [3])	Ratio IC50 (Homo sapiens [4])	Ratio IC50 (Homo sapiens [5])	Ratio IC50 (Homo sapiens [6])	Ratio IC50 (Homo sapiens [7])	Ratio IC50 (Homo sapiens [8])	Ratio IC50 (Homo sapiens [9])	Ratio IC50 (Homo sapiens [10])	Ratio IC50 (Homo sapiens [11])	Ratio IC50 (Homo sapiens [12])	IC50 [13] [µM]	Ratio IC50 (Homo sapiens [14])	SMILES	IC50 [15] [µM]	Kd [16] [µM]
0.004	> 100	> 100	> 100	> 100	> 100	< 9	> 100	> 100	> 100	> 100	> 100	2.7	> 100	CNc1ccc(-c2ccncc2)nc1C(N)=O	–	–
0.03	–	–	–	–	–	–	–	–	–	–	–	–	–	NC(=O)c1nc(-c2ccncc2)ccc1N	–	–
4.2	–	–	–	–	–	–	–	–	–	–	–	–	–	NC(=O)c1nc(-c2ccccc2)ccc1N	–	–
